Screens (PubChem)
Only some compounds are listed: those with a hit (about 2.1% of all), similar ones and a draw of the others.
APJ antagonist – antagonists of human APJ apelin receptor; CHO-K1 APJ beta-arrestin complementation, luminescence; 330,000 tested, 0.32% active; P35414; inhibition, % at 20 µM;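 active = inhibition above about 40% at 20 µM, limit read from the data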;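 also: cells challenged with 10 nM apelin-13 agonist together with compound; plate controls were apelin-13 plus DMSO wells for no effect and DMSO wells lacking apelin-13 for full effect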
CXCR6 inh – blocks human CXCR6 beta-arrestin recruitment; O00574; CHO-K1 PathHunter CXCR6 beta-arrestin, luminescence; inhibition, % at 20 µM; 360,000 tested, 0.36% active; in the data active = inhibition above about 34%, passing the limit was not always enough;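 also: antagonist mode with CXCL16 agonist at 10 nM final; 0% = 10 nM CXCL16 with DMSO and 100% = unstimulated wells without agonist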
EBI2 antag – antagonists of human EBI2 receptor; 360,000 tested, 0.81% active; EBI2 beta-arrestin recruitment, luminescence, 7a,25-OHC stimulated; inhibition, % at 5 µM; in the data active = inhibition above about 38%;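 also: enzyme fragment complementation signal reports receptor beta-arrestin coupling in cells; 0% = agonist plus DMSO wells and 100% = wells without agonist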
Target sequence (P32249 whole entry, looked up, the tested form may be a part): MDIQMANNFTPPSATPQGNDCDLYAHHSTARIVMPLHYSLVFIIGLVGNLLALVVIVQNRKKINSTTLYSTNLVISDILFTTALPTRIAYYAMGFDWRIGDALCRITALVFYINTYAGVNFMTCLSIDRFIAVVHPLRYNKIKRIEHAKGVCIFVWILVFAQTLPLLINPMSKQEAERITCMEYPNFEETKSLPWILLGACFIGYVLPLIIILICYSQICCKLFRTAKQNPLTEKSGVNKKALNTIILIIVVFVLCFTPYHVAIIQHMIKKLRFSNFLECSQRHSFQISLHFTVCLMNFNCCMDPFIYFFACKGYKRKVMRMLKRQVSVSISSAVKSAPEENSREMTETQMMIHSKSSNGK
APJ ag – activates the human apelin receptor APJ; P35414; CHO-K1 APJ PathHunter beta-arrestin, luminescence; 0% DMSO wells, 100% apelin; activation, % at 20 µM; 330,000 tested, 0.11% active;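 active = activation more than six SD over the plate average, tested at 20 µM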;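 also: 0% = DMSO alone and 100% = apelin-13 at 10 nM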
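Material: CHO-K1 APJ beta-arrestin complementation cell line; Input: cell density 1000 per well; Incubation: compound stimulation 90 min at 25 °C, detection 60 min; Signal: luminescence from split beta-galactosidase complementation, Galacton Star/Emerald II substrate; Controls: DMSO-only wells as negative, 10 nM Apelin-13 as positive control.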
CCR6 antagonist – blocks CCL20-driven beta-arrestin recruitment at human CCR6. inhibition, % at 20 µM. AID 493098. 340,000 tested, 0.49% active. CHO-K1 CCR6 PathHunter beta-arrestin, luminescence, CCL20-stimulated. P51684;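 active = compounds whose inhibition of the agonist-driven luminescence signal at 20 µM reaches about 50%, limit read from the data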;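 also: cells stimulated with CCL20 at 14 nM final; plate controls were DMSO with CCL20 for no effect and DMSO without agonist for full effect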
m5-HT2A agonist – activates the mouse 5-HT2A serotonin receptor; activation, % at 7.6 µM; CHO-K1 mHTR2A beta-arrestin complementation, luminescence; percent of 30 µM serotonin response; P35363; 360,000 tested, 0.66% active;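 active = activation above a run cutoff, the mean activation of all tested compounds plus 3 SD, cut at about 14% in these data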;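 also: 0% = plate median of compound wells and 100% = 30 µM serotonin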
OPRM1 ag – OPRM1 agonism in mouse HTR2A counterscreen; shares compounds with m5-HT2A agonist; U2OS OPRM1 beta-arrestin PathHunter, luminescence; DMSO 0%, DAMGO 9.3 µM 100%; activation, % at 9.3 µM; 2,300 tested, 5.3% active; AID 624380;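 active = mean activation above the mean of DMSO-only wells plus 3 SD, cut at about 0.5% in these data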
m5-HT2A ag conf – confirmation of mouse HTR2A serotonin receptor agonists. activation, % at 7.6 µM. AID 624381. 2,300 tested, 19% active. shares compounds with m5-HT2A agonist. CHO-K1 PathHunter beta-arrestin recruitment, luminescence; DMSO 0%, 30 µM serotonin 100%;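 active = mean activation across triplicates above the hit threshold derived in the original primary screen, cut at about 15% in these data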
Active calls of the source: *; nt = no result shown.

SMILES | APJ antagonist | CXCR6 inh | EBI2 antag | APJ ag | CCR6 antagonist | m5-HT2A agonist | OPRM1 ag | m5-HT2A ag conf
O=C(Nc1ccccc1)Nc1ccc2ccccc2n1 | 22 | -5 | 21 | 0 | -11 | 16* | 0 | -4
CCN(CC)S(=O)(=O)c1cccc(-c2nnc(SCCOc3ccccc3)o2)c1 | 10 | 10 | 34 | -7 | 13 | -6 | nt | nt
O=C1CSC(c2ccccc2)N1Cc1ccccc1 (stereo not drawn) | 15 | 5 | -6 | -4 | nt | -2 | nt | nt
CC(C)Oc1ccc(C(=O)Nc2ncn[nH]2)cc1 | 4 | -1 | -5 | 0 | 2 | 0 | nt | nt
C=CCOc1cccc(CNc2cccc(C(=O)O)c2)c1 | 4 | 5 | -13 | -3 | 4 | 5 | nt | nt
NC(Cc1ccc(Cl)cc1)c1csc(Nc2ccc(C(=O)NCCCO)cn2)n1 (stereo not drawn) | nt | -7 | -1 | nt | nt | -5 | nt | nt
COCCCNC(=S)N1CCC(C(=O)c2ccc(Cl)cc2)CC1 | 10 | -2 | 31 | -2 | 3 | -2 | nt | nt
COc1cccc(OC)c1C(=O)Nc1ccc(C(=O)c2ccncc2)cc1 | 5 | -15 | 11 | 2 | 3 | 19* | 0 | -3
Cc1cccc(N2CCN(C(=O)c3ccncc3)CC2C)c1 (stereo not drawn) | 2 | -10 | 5 | 2 | -4 | 1 | nt | nt
O=C(CN1CCCC1)Nc1c(C(=O)C2CC2)oc2ccccc12 | 9 | 5 | -5 | 0 | 14 | 1 | nt | nt
CC(C)CN(C(=O)CSc1nncn1-c1ccccc1)c1c(N)n(CC(C)C)c(=O)[nH]c1=O | -26 | -5 | -7 | -2 | 2 | 16* | -1 | 0
Cc1cccc(C)c1NC(=O)CN(C)C(=O)CC1OC(=O)c2ccccc21 (stereo not drawn) | 12 | -2 | 1 | -2 | 7 | 18* | -1 | -1
CN(CC(=O)Nc1ccc(Cl)cc1)CC(=O)N1CCc2ccccc21 | nt | -10 | -10 | nt | nt | 17* | 0 | 2
Cc1nnc(NC(=O)CSc2nc3ccccc3o2)s1 | -1 | 9 | -2 | -2 | -9 | -1 | nt | nt
CCN(CC(=O)Nc1ccc(NC(C)=O)cc1)C(=O)CC1OC(=O)c2ccccc21 (stereo not drawn) | 16 | 0 | -1 | -2 | 11 | -1 | nt | nt
COc1cc(/C=C2\C(=N)N3N=C(S(C)(=O)=O)SC3=NC2=O)ccc1OCCOc1ccc(C)cc1 | 20 | -4 | -5 | -4 | 24 | 16* | -1 | -2
COc1cccc(Nc2nc(C(N)Cc3ccccc3)cs2)n1 (stereo not drawn) | nt | 7 | 7 | nt | nt | 0 | nt | nt
C=CCn1c(=O)/c(=C/c2ccc(C)o2)s/c1=C(/C#N)C(=O)c1ccccc1 | -4 | 15 | 0 | 0 | 18 | 15* | -1 | -8
CCCN1CCN(CCCNC(=O)c2ccc3nc(N4CCC(C)CC4)sc3c2)CC1 | 9 | 5 | -9 | 0 | 10 | -5 | nt | nt
CN1CCc2cccc3c2[C@@H]1Cc1ccc(O)c(O)c1-3 | 18 | 4 | 0 | 15 | 7 | 38* | 0 | 97*
CCc1ccc(CN2CCN(C(=O)c3ccco3)CC2)cc1 | -2 | 0 | -5 | 1 | 15 | 15* | -1 | 123*
CC(=NNC(=S)N1CCCCC1)c1ccccn1 | nt | -17 | -10 | nt | nt | 3 | nt | nt
